Laboratory results taken from ChEMBL document CHEMBL3272032, “Antifolate studies. Activities of 40 potential antimalarial compounds against sensitive and chlorguanide triazine resistant strains of folate-requiring bacteria and Escherichia coli” (J Med Chem, 1977).
The source made the active and inactive calls. No cut-off for these calls is given here.

How the values were obtained:
Enterococcus faecium [1] = experiment: Fold increase in resistance, ratio of IC50 for chlorguanide triazine-resistant Streptococcus faecium ATCC 8043 to IC50 for sensitive Streptococcus faecium ATCC 8043; type: functional
In short: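 Resistant S. faecium substrain raised by serial transfer in increasing chlorguanide triazine. IC50 (µM, 50% growth inhibition by turbidity) was found for resistant and parent strains in folic acid (0.002 µg/ml) medium. Fold increase taken as IC50 resistant / IC50 sensitive.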

Lacticaseibacillus casei [2] = experiment: Antibacterial activity against chlorguanide triazine-resistant Lactobacillus casei ATCC 7469 assessed as reduction in growth; type: functional, organism-based
In short: (§1)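 Folate-requiring strains grown in medium with folic acid, 0.002 µg/ml for S. faecium and 0.001 µg/ml for L. casei; P. cerevisiae given folinic acid, 0.001 µg/ml. Resistant substrains came from serial transfer in rising chlorguanide triazine, and the most resistant were used. Compounds tested up to 1000 µg/ml, or 100 µg/ml when supply was limited. Growth read as Klett turbidity; IC50 is the µM concentration giving 50% growth inhibition.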

Enterococcus faecium [3] = experiment: Antibacterial activity against chlorguanide triazine-resistant Streptococcus faecium ATCC 8043 assessed as reduction in growth in presence of 0.002 ug/ml folic acid; type: functional, organism-based; in short: as §1
Escherichia coli [4] = experiment: Antibacterial activity against sensitive Escherichia coli ATCC 10536 assessed as reduction in growth; type: functional, organism-based
In short: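 Growth inhibition in Sahyun et al. medium plus 0.6% acid-hydrolyzed casein. Growth read as turbidity on a Klett-Summerson photoelectric colorimeter. IC50 is the micromolar concentration giving 50% growth inhibition. Top concentration was 1000 μg/ml, or 100 μg/ml when compound was limited.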

Pediococcus [5] = experiment: Antibacterial activity against chlorguanide triazine-resistant Pediococcus cerevisiae ATCC 808 assessed as reduction in growth in presence of 0.001 ug/ml folinic acid; type: functional; in short: as §1
[6] = Antibacterial activity against sensitive Pediococcus cerevisiae ATCC 808 assessed as reduction; type: functional
In short: (§2)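 P. cerevisiae grown with folinic acid at 0.001 μg/ml in the earlier-described medium. Turbidity read on a Klett-Summerson colorimeter. IC50 is the micromolar concentration reducing growth to 50% of control. Top concentration was 1000 μg/ml, or 100 μg/ml when supply was limited.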

Enterococcus faecium [7] = experiment: Antibacterial activity against sensitive Streptococcus faecium ATCC 8043 assessed as reduction in growth; type: functional, organism-based; in short: as §1
Plasmodium berghei [8] = experiment: Antimalarial activity against Plasmodium berghei infected in sc dosed mouse assessed as active dose required to increase of 100% in mean survival time; type: functional; conditions: read-out: MED
In short: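 Mice received a standard blood-induced P. berghei inoculum and were then treated with one subcutaneous dose of compound suspended in peanut oil. The minimum active dose is the lowest dose that raised mean survival time by 100%.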

Enterococcus faecium [9] = experiment: Antibacterial activity against chlorguanide triazine-resistant Streptococcus faecium ATCC 8043 assessed as reduction in growth; type: functional, organism-based; in short: as §1
Pediococcus [10] = experiment: Fold increase in resistance, ratio of IC50 for chlorguanide triazine-resistant Pediococcus cerevisiae ATCC 808 to IC50 for sensitive Pediococcus cerevisiae ATCC 808; type: functional
In short: (§3)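 Resistant substrains were made by serial transfer in rising concentrations of cycloguanil, and the most resistant isolate of each organism was used. Both strains were assayed turbidimetrically under identical conditions. FIR = IC50 of the resistant strain divided by IC50 of the sensitive parent.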

Lacticaseibacillus casei [11] = experiment: Antibacterial activity against sensitive Lactobacillus casei ATCC 7469 assessed as reduction in growth in presence of 0.001 ug/ml folic acid; type: functional, organism-based
In short: (§4)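 Folate-requiring strains in the medium of the earlier assay method. Folic acid was 0.002 μg/ml for S. faecium and 0.001 μg/ml for L. casei. Turbidity read on a Klett-Summerson colorimeter. IC50 is the micromolar concentration reducing growth to 50% of control. Top concentration was 1000 μg/ml, or 100 μg/ml if supply was limited.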

Pediococcus [12] = experiment: Antibacterial activity against sensitive Pediococcus cerevisiae ATCC 808 assessed as reduction in growth in presence of 0.001 ug/ml folinic acid; type: functional; in short: as §2
Lacticaseibacillus casei [13] = experiment: Fold increase in resistance, ratio of IC50 for chlorguanide triazine-resistant Lactobacillus casei ATCC 7469 to IC50 for sensitive Lactobacillus casei ATCC 7469; type: functional; in short: as §3
Lacticaseibacillus casei [14] = experiment: Antibacterial activity against chlorguanide triazine-resistant Lactobacillus casei ATCC 7469 assessed as reduction in growth in presence of 0.001 ug/ml folic acid; type: functional, organism-based; in short: as §1
Enterococcus faecium [15] = experiment: Antibacterial activity against sensitive Streptococcus faecium ATCC 8043 assessed as reduction in growth in presence of 0.002 ug/ml folic acid; type: functional, organism-based; in short: as §4
[16] = Antibacterial activity against chlorguanide triazine-resistant Pediococcus cerevisiae ATCC 808 assessed as reduction in growth; type: functional; in short: as §1
Plasmodium berghei [17] = experiment: Antimalarial activity against Plasmodium berghei infected in sc dosed mouse assessed as dose required to survivors for period of 60 days; type: functional
In short: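 Mice infected with a blood-induced P. berghei inoculum were given one subcutaneous dose in peanut oil. Survivors at 60 days counted as cured. The minimum curative dose is the lowest dose that cured any mouse.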

Lacticaseibacillus casei [18] = experiment: Antibacterial activity against sensitive Lactobacillus casei ATCC 7469 assessed as reduction; type: functional, organism-based; in short: as §1
Escherichia coli [19] = experiment: Antibacterial activity against sensitive Escherichia coli ATCC 10536 assessed as reduction in growth in presence of p-aminobenzoic acid; type: functional, organism-based
In short: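 Reversal test. Drug inhibition was challenged with PABA in Sahyun et al. medium plus 0.6% acid-hydrolyzed casein. Growth read as turbidity on a Klett-Summerson colorimeter. Scored as reversal or nonreversal of the drug inhibition.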

| Structure (SMILES) | Ratio IC50 (Enterococcus faecium [1]) | IC50 (Lacticaseibacillus casei [2]) | inhibition (Enterococcus faecium [3]) | IC50 (Escherichia coli [4]) | inhibition (Pediococcus [5]) | IC50 [6] | IC50 (Enterococcus faecium [7]) | minimal effective dose (Plasmodium berghei [8]) | IC50 (Enterococcus faecium [9]) | Ratio IC50 (Pediococcus [10]) | inhibition (Lacticaseibacillus casei [11]) | inhibition (Pediococcus [12]) | Ratio IC50 (Lacticaseibacillus casei [13]) | inhibition (Lacticaseibacillus casei [14]) | inhibition (Enterococcus faecium [15]) | IC50 [16] | MCD (Plasmodium berghei [17]) | IC50 (Lacticaseibacillus casei [18]) | inhibition (Escherichia coli [19]) |
| --- | --- | --- | --- | --- | --- | --- | --- | --- | --- | --- | --- | --- | --- | --- | --- | --- | --- | --- | --- |
| O=C1C(O)=C(CCCCCCCCC2CCCCC2)C(=O)c2ccccc21 [MENOCTONE] | 1 | 0.019 mM | Active | > 2.7 mM | Active | 1000 µM | 407 µM | 40 mg/kg | 0.394 mM | 0.6 | Active | Active | 0.3 | Active | Active | 570 µM | 160 mg/kg | 61 µM |  |
| CC1(C)N=C(N)N=C(N)N1c1ccc(Cl)cc1 [CYCLOGUANIL] | 194000 | 2.4 mM | inactive | > 3.47 mM | inactive | 35 µM | 0.017 µM | 20 mg/kg | 3.3 mM | 26 | inactive | inactive | 147 | inactive | inactive | 900 µM | 40 mg/kg | 16.3 µM |  |
| Clc1ccc(Nc2nc(NCCCN3CCCC3)c3ccccc3n2)cc1Cl | 0.7 | 0.0057 mM |  | 0.01 mM | Active | 3.5 µM | 32 µM |  | 0.022 mM | 2 | Active | Active | 0.6 |  | Active | 7.9 µM |  | 10 µM | Active |
| N=C(N)NC(=O)Nc1ccc([N+](=O)[O-])cc1 | 2 | 1.8 mM | Active | > 4.48 mM | Active | 83 µM | 1300 µM | 640 mg/kg | 2.5 mM | 2 | Active | Active | 12 | Active | Active | 197 µM | 640 mg/kg | 157 µM |  |
| Cc1nc(C)c(Cl)c(O)c1Cl [CLOPIDOL] | 0.6 | 0.885 mM | Active | > 5.2 mM | Active | 833 µM | 3700 µM | 160 mg/kg | 2.2 mM | 1 | Active | Active | 0.52 |  | Active | 1000 µM | >640 mg/kg | 1700 µM |  |
| C=C[C@H]1CN2CC[C@H]1C[C@H]2[C@H](O)c1ccnc2ccc(OC)cc12 [QUININE] |  | 1.2 mM |  | 1.3 mM | Active | 780 µM | > 2500 µM | 640 mg/kg | > 2.5 mM | 1 | Active | Active | 1 |  |  | 850 µM | >640 mg/kg | 980 µM |  |
